Assay results: ChEMBL document CHEMBL3124806, “Imidazopyridine-fused [1,3]-diazepinones: synthesis and antiproliferative activity” (Eur J Med Chem, 2014)
Active and inactive are the calls of the source. The rule behind the calls is not given here.

Key:
[1] = molecular target: Cyclin-dependent kinase 1 (Homo sapiens) (UniProt P06493); experiment: Inhibition of human CDK1 at 10 uM
In short: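 Kinase selectivity panel of 19 protein tyrosine kinases and 30 serine/threonine kinases, run by a contract lab (CEREP). Each compound was tested at a single dose of 10 μM in duplicate.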

CAKI-1 = experiment: Cytotoxicity against human Caki1 cells after 48 hrs by SRB assay; format: functional; conditions: CAKI-1, 48 h
In short: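 NCI-60 five-dose testing, 100 to 0.01 µM, under a 48 h continuous-exposure protocol. Growth estimated by SRB protein assay, read spectrophotometrically against untreated controls; IC50 derived from the dose-response.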

Sequence of Cyclin-dependent kinase 1 (Homo sapiens) (P06493 whole entry, looked up): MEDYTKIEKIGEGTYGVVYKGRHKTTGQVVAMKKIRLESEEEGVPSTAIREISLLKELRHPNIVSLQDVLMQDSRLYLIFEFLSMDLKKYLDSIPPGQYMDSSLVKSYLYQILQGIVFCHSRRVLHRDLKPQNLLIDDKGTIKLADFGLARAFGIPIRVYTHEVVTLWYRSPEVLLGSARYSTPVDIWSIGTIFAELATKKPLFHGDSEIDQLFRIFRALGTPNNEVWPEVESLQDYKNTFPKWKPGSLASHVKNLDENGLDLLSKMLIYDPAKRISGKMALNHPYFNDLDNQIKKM

## C[C@@H]1NC(c2ccc(Br)cc2)=Nc2nc3ccccn3c2C1=O
[1]
  inhibition: inactive
CAKI-1
  GI50: 3.09 µM
  TGI: > 100 µM
CAKI-1; read-out: LC50 (the source's name)
  CC50: > 100 µM
